Reference: ChEMBL document CHEMBL5096220, “Selective Inhibition of the Periodontal Pathogen Porphyromonas gingivalis by Third-Generation Zafirlukast Derivatives” (J Med Chem, 2022)
The source made the active and inactive calls. No cut-off for these calls is given here.

Legend:
Fusobacterium nucleatum = assay: Antibacterial activity against Fusobacterium nucleatum ATCC 25586 assessed as growth inhibition at 100 uM measured after 24 hrs by WST-1 assay relative to control; format: functional; design: scale not given: the % may be the effect or the level left
Outline: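 F. nucleatum ATCC 25586 was grown anaerobically in hemin/menadione-supplemented BHI to log phase, 10^8 cells/well. Treatment was 1, 10 or 100 μM for 24 h. WST-1 absorbance at 405 nm was read 30 min after reagent addition. % inhibition was calculated vs medium-only cultures, six independent replicates. Controls: DMSO, tetracycline 2.81 μM.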

Porphyromonas gingivalis [1] = assay: Antibacterial activity against Porphyromonas gingivalis ATCC 33277 assessed as growth inhibition at 100 uM measured after 30 mins by WST-1 assay relative to control; format: functional; design: scale not given: the % may be the effect or the level left
Outline: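 P. gingivalis ATCC 33277 (10^8 cells/well) was grown to log phase in supplemented BHI under anaerobic conditions and incubated 24 h with treatments. WST-1 A405 was read 30 min after reagent addition. Growth inhibition was calculated relative to medium-only cultures, six independent replicates per condition.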

Porphyromonas gingivalis [2] = assay: Bactericidal activity against Porphyromonas gingivalis ATCC 33277 assessed as reduction in colony formation at 100 uM measured 24 hrs […] relative to control; format: functional; design: scale not given: the % may be the effect or the level left; details: in the assay text read “CFU assay” for “safranin staining”
Outline: (§1)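 P. gingivalis ATCC 33277 (10^8/well) was grown anaerobically in supplemented BHI and treated 24 h at 1, 10 or 100 μM in DMSO. Cultures were diluted 1:400 and plated on blood agar; colonies were counted after 5 days anaerobic incubation. % inhibition was based on CFUs/mL vs medium-only cultures, three independent replicates. Controls: tetracycline 2.81 μM, DMSO.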

Actinomyces naeslundii = assay: Antibacterial activity against Actinomyces naeslundii ATCC 49340 assessed as growth inhibition at 100 uM measured after 24 hrs by WST-1 assay relative to control; format: functional; design: scale not given: the % may be the effect or the level left
Outline: (§2)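 A. naeslundii ATCC 49340 (anaerobic) and S. sanguinis ATCC 10556 (aerobic) were grown in BHI with 5 μg/mL hemin and 1 μg/mL menadione to log phase, 10^8 cells/well. They were exposed to 1, 10 or 100 μM for 24 h, then WST-1 was added. […] Controls: DMSO, penicillin/streptomycin 1X.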

Streptococcus sanguinis = assay: Antibacterial activity against Streptococcus sanguinis ATCC 10556 assessed as growth inhibition at 100 uM measured after 24 hrs by WST-1 assay relative to control; format: functional; design: scale not given: the % may be the effect or the level left; outline: as §2
Porphyromonas gingivalis [3] = assay: Antibiofilm activity against Porphyromonas gingivalis ATCC 33277 assessed as inhibition of biofilm at 25 uM measured after 48 hrs by safranin staining relative to control; format: functional; design: scale not given: the % may be the effect or the level left
Outline: (§3)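 Biofilm formation: P. gingivalis ATCC 33277 (10^8 cells/well) was grown in supplemented BHI under anaerobic conditions with gentle shaking, exposed to 10, 25, 50 or 100 μM for 48 h. Biomass was stained with 0.1% safranin and A492 measured. Biofilm growth % = 100×OD treated/OD DMSO control. Positive controls: tetracycline 2.81 μM.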

Porphyromonas gingivalis [4] = assay: Bactericidal activity against Porphyromonas gingivalis ATCC 33277 assessed as reduction in colony formation at 10 uM measured 24 hrs by safranin staining relative to control; format: functional; design: scale not given: the % may be the effect or the level left; details: in the assay text read “CFU assay” for “safranin staining”; outline: as §1
HepG2 = assay: Cytotoxicity against human HepG2 cells assessed as cell survival rate at upto 31.3 to 62.6 microg/ml measured after 24 hrs by resazurin dye based analysis relative to control; format: functional; details: dose 31.3-62.6 µg/ml, at 31.3 to 62.6 µg/mL
Outline: (§4)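 HEK-293 and HepG2 cells were maintained in DMEM with 10% FBS and 1% Pen/Strep at 37 °C, 5% CO2. Compounds were tested over 0–62.6 μg/mL. Survival values above 100% were normalized to 100%.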

[5] = Hemolytic activity in mouse RBC at 27 microg/ml incubated for 1 hr; format: toxicity, cell-based, Erythrocyte; details: mouse red blood cells (erythrocytes), at 27 µg/mL, read-out: Activity
Porphyromonas gingivalis [6] = assay: Antibacterial activity against Porphyromonas gingivalis assessed as reduction of CFU at 10 uM incubated for 5 days measured by […]; format: functional, organism-based; details: time 5.0 day; outline: as §1
Porphyromonas gingivalis [7] = assay: Antibiofilm activity against Porphyromonas gingivalis ATCC 33277 assessed as inhibition of biofilm at 10 uM measured after 48 hrs by safranin staining relative to control; format: functional; design: scale not given: the % may be the effect or the level left; outline: as §3
[8] = Cytotoxicity against human OKF6 cells assessed as morphological change at 100 uM […]; format: toxicity, cell-based; details: okf6, 100 µM
Outline: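 OKF6 oral keratinocytes were treated 24 h at 10 or 100 μM. Cell morphology and density were examined by microscopy across the entire well. Controls: medium, 1% DMSO, staurosporine 8 μM.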

Porphyromonas gingivalis [9] = assay: Antibiofilm activity against Porphyromonas gingivalis ATCC 33277 assessed as inhibition of biofilm at 50 uM measured after 48 hrs by safranin staining relative to control; format: functional; design: scale not given: the % may be the effect or the level left; outline: as §3
[10] = Cytotoxicity against human OKF6 cells assessed as reduction in cell viability at 10 uM by Annexin V-FITC/PI staining based flow cytometric analysis relative to control; format: toxicity; details: okf6, 10 µM
Outline: (§5)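 OKF6 keratinocytes were exposed 24 h to 10 or 100 μM. Apoptosis/necrosis was assessed by FITC-Annexin V staining and flow cytometry, ≥10,000 events per condition, in duplicate across two independent experiments. Controls: medium, 1% DMSO, staurosporine 8 μM.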

[11] = Cytotoxicity against human OKF6 cells assessed as reduction in cell viability at 100 uM by Annexin V-FITC/PI staining based flow cytometric analysis relative to control; format: toxicity; details: okf6, 100 µM; outline: as §5
Porphyromonas gingivalis [12] = assay: Antibacterial activity against Porphyromonas gingivalis ATCC 33277 assessed as growth inhibition at 10 uM measured after 24 hrs by WST-1 assay relative to control; format: functional; design: scale not given: the % may be the effect or the level left
Outline: (§6)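 Log-phase P. gingivalis ATCC 33277 was grown anaerobically in hemin/menadione-supplemented BHI, 10^8 cells/well, and treated for 24 h (DMSO vehicle). […] Derivatives: six independent replicates; controls: 42 replicates.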

Porphyromonas gingivalis [13] = assay: Antibiofilm activity against Porphyromonas gingivalis ATCC 33277 assessed as inhibition of biofilm at 10 to 100 uM measured after 48 hrs by safranin staining relative to control; format: functional; design: scale not given: the % may be the effect or the level left; details: dose 10-100 µM; outline: as §3
Porphyromonas gingivalis [14] = assay: Antibacterial activity against Porphyromonas gingivalis ATCC 33277 assessed as growth inhibition at 1 uM measured after 24 hrs by WST-1 assay relative to control; format: functional; design: scale not given: the % may be the effect or the level left; outline: as §6
Erythrocyte = assay: Hemolytic activity in mouse RBC upto 100 uM incubated for 1 hr; format: toxicity, cell-based
Outline: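 Murine red blood cells incubated with compound at 3.13 to 100 μM for 1 h at 37 °C. PBS only was the negative control; Triton X-100 (1% v/v) set 100% hemolysis.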

Porphyromonas gingivalis [15] = assay: Antibacterial activity against Porphyromonas gingivalis ATCC 33277 assessed as growth inhibition at 1 to 100 uM measured after 24 hrs by WST-1 assay relative to control; format: functional; design: scale not given: the % may be the effect or the level left; details: dose 1-100 µM; outline: as §6
Porphyromonas gingivalis [16] = assay: Antibiofilm activity against Porphyromonas gingivalis ATCC 33277 assessed as inhibition of biofilm at 100 uM measured after 48 hrs by safranin staining relative to control; format: functional; design: scale not given: the % may be the effect or the level left; outline: as §3
Porphyromonas gingivalis [17] = assay: Antibacterial activity against Porphyromonas gingivalis at 100 uM incubated for 5 days measured by […] relative to control; format: functional; details: dose 10 µM; time 5 day; in the assay text read “10 uM” for “100 uM”; outline: as §1
Porphyromonas gingivalis [18] = assay: Antibacterial activity against Porphyromonas gingivalis ATCC 33277 assessed as growth inhibition at 25 uM measured after 24 hrs by WST-1 assay relative to control; format: functional; design: scale not given: the % may be the effect or the level left; outline: as §6
[19] = Hemolytic activity in mouse RBC at 100 uM incubated for 1 hr; format: toxicity, cell-based, Erythrocyte; details: mouse red blood cells (erythrocytes), read-out: Activity
Outline: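 Murine red blood cells were incubated 1 h at 37 °C with compounds at 3.13–100 μM. PBS served as the negative control and Triton X-100 (1% v/v) as the 100% hemolysis reference.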

HEK293 = assay: Cytotoxicity against HEK293 cells assessed as cell survival rate upto 31.3 microg/ml measured after 24 hrs by resazurin dye based analysis; format: functional; details: Homo sapiens, dose <= 31.3 µg/ml; outline: as §4
Porphyromonas gingivalis [20] = assay: Antibacterial activity against Porphyromonas gingivalis ATCC 33277 assessed as growth inhibition at 50 uM measured after 24 hrs by WST-1 assay relative to control; format: functional; design: scale not given: the % may be the effect or the level left; outline: as §6

Compound: COc1ccc(Cc2cn(C)c3ccc([N+](=O)[O-])cc23)cc1C(=O)NS(=O)(=O)c1c(F)cccc1F
- Activity (Fusobacterium nucleatum): 76%
- Activity (Porphyromonas gingivalis [1]): 61%
- Activity (Porphyromonas gingivalis [2]): 100%
- Activity (Actinomyces naeslundii): 40%
- Activity (Streptococcus sanguinis): 40%

Compound: COc1ccc(Cc2cn(C)c3ccc([N+](=O)[O-])cc23)cc1C(=O)NS(=O)(=O)c1ccccc1F
- Activity (Porphyromonas gingivalis [3]): 52%
- Activity (Porphyromonas gingivalis [4]): 96%
- Activity (Porphyromonas gingivalis [1]): 61%
- Activity (Porphyromonas gingivalis [2]): 100%
- Activity (HepG2): >76%

Compound: C[C@@H]1[C@H](O)[C@@H](C)/C=C/C=C/C=C/C=C/C=C/C=C/C=C/[C@H](O[C@@H]2O[C@H](C)[C@@H](O)[C@H](N)[C@@H]2O)C[C@@H]2O[C@](O)(C[C@@H](O)C[C@@H](O)[C@H](O)CC[C@@H](O)C[C@@H](O)CC(=O)O[C@H]1C)C[C@H](O)[C@H]2C(=O)O [AMPHOTERICIN B]
- hemolysis at 1 h, 27 microg/ml [5]: 0%

Compound: COc1ccc(Cc2cn(C)c3ccc([N+](=O)[O-])cc23)cc1C(=O)NS(=O)(=O)c1ccccc1Cl
- Activity (Porphyromonas gingivalis [6]): Active
- Activity (Porphyromonas gingivalis [7]): 53%
- Activity (Porphyromonas gingivalis [3]): 55%
- Activity (Porphyromonas gingivalis [4]): Active
- Activity (Porphyromonas gingivalis [1]): 61%
- Activity (Porphyromonas gingivalis [2]): 100%
- Activity [8]: Toxic
- Activity (Porphyromonas gingivalis [9]): 58%
- Activity (HepG2): >76%
- Activity [10]: 9%
- Activity [11]: 5%

Compound: COc1ccc(Cc2cn(C)c3ccc([N+](=O)[O-])cc23)cc1C(=O)NS(=O)(=O)c1ccc([N+](=O)[O-])cc1
- Activity (Porphyromonas gingivalis [12]): 63%
- Activity (Porphyromonas gingivalis [4]): Active
- Activity (Porphyromonas gingivalis [13]): 86%
- Activity (Porphyromonas gingivalis [2]): 100%
- Activity (Porphyromonas gingivalis [14]): 0%

Compound: COc1ccc(Cc2cn(C)c3ccc([N+](=O)[O-])cc23)cc1C(=O)NS(=O)(=O)c1ccccc1Br
- Activity (Porphyromonas gingivalis [6]): Active
- Activity (Porphyromonas gingivalis [4]): Active
- Activity (Porphyromonas gingivalis [1]): 61%
- Activity (Porphyromonas gingivalis [2]): 100%
- Activity [8]: Toxic
- Activity (HepG2): >76%

Compound: CCCn1cc(Cc2ccc(OC)c(C(=O)NS(=O)(=O)c3ccccc3F)c2)c2cc([N+](=O)[O-])ccc21
- Activity (Erythrocyte): <= 25%

Compound: CCCCn1cc(Cc2ccc(OC)c(C(=O)NS(=O)(=O)c3ccccc3F)c2)c2cc([N+](=O)[O-])ccc21
- Activity (Erythrocyte): <= 25%

Compound: CCCn1cc(Cc2ccc(OC)c(C(=O)NS(=O)(=O)c3ccc([N+](=O)[O-])cc3)c2)c2cc([N+](=O)[O-])ccc21
- Activity (Porphyromonas gingivalis [12]): 77%
- Activity (Erythrocyte): <= 15%
- Activity (Porphyromonas gingivalis [2]): 100%
- Activity (Porphyromonas gingivalis [15]): 60%

Compound: CN(C)[C@@H]1C(O)=C(C(N)=O)C(=O)[C@@]2(O)C(O)=C3C(=O)c4c(O)cccc4[C@@](C)(O)[C@H]3C[C@@H]12 [TETRACYCLINE]
- Activity (Porphyromonas gingivalis [16]): 57%

Compound: CCCCn1cc(Cc2ccc(OC)c(C(=O)NS(=O)(=O)c3ccc([N+](=O)[O-])cc3)c2)c2cc([N+](=O)[O-])ccc21
- Activity (Porphyromonas gingivalis [16]): 57%
- Activity (Porphyromonas gingivalis [12]): 77%
- Activity (Erythrocyte): <= 15%
- Activity (Porphyromonas gingivalis [17]): 71%
- Activity (Porphyromonas gingivalis [2]): 100%
- Activity (Porphyromonas gingivalis [9]): 63%
- Activity [10]: 63%
- Activity (Porphyromonas gingivalis [15]): 69%
- Activity [11]: 23%

Compound: COc1ccc(Cc2cn(CC(C)C)c3ccc([N+](=O)[O-])cc23)cc1C(=O)NS(=O)(=O)c1ccc([N+](=O)[O-])cc1
- Activity (Porphyromonas gingivalis [1]): 73%
- Activity (Porphyromonas gingivalis [2]): 100%

Compound: CCn1cc(Cc2ccc(OC)c(C(=O)NS(=O)(=O)c3ccc([N+](=O)[O-])cc3)c2)c2cc([N+](=O)[O-])ccc21
- Activity (Porphyromonas gingivalis [12]): 77%
- Activity (Porphyromonas gingivalis [4]): 19%
- Activity (Porphyromonas gingivalis [2]): 100%
- Activity (Porphyromonas gingivalis [14]): 6%

Compound: COc1cc(C(=O)NS(=O)(=O)c2ccccc2C)ccc1Cc1cn(C)c2ccc(NC(=O)OC3CCCC3)cc12 [ZAFIRLUKAST]
- Activity (Porphyromonas gingivalis [16]): 58%
- Activity (Porphyromonas gingivalis [18]): 74%
- hemolysis at 1 h, 100 µM [19]: 72%
- Activity (HEK293): Not toxic
- Activity (Porphyromonas gingivalis [20]): 88%
